Among the data in ChEMBL document CHEMBL4513216, “Probing the Open Global Health Chemical Diversity Library for Multistage-Active Starting Points for Next-Generation Antimalarials” (ACS Infect Dis, 2020) are cytotoxicity values, retold here.

Each structure is given as a SMILES string.

The nature of the series: Toxicity liver stage against HepG2, at 10uM. In kind it is cell-based. Also on record: test concentration 10 uM, cell line HepG2-A16-CD81EGFP. The following applies: human, HepG2-A16-CD81EGFP cells; read-out: INHIBITION
Summed up:
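Uninfected HepG2-A16-CD81EGFP cells, 3 × 10^3 per well, 1536-well, plated on prespotted compound at 10 μM final, parasite-free screening media added to match infected plates; puromycin 10 μM positive, DMSO 0.5% negative; run in parallel with 48 h PbLuc assay at 37 °C, 5% CO2; viability by CellTiter-Glo luminescence, normalized to controls.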
For `CCCn1ccnc1SCCNS(=O)(=O)c1ccccc1`, the cytotoxicity at 10 µM was -12.8%.

On to `CCn1ncc2c(C(F)F)cc(-c3ccn(C)n3)nc21`, for which the cytotoxicity at 10 µM is -1.21%.

For the compound `Cc1noc(C)c1CN1CCc2ncnc(-c3ccc(F)cc3)c2CC1`, the cytotoxicity at 10 µM was -100%.

As to `Cc1nc(N2CCCCC2)ncc1-c1cc(O)[nH]n1`, the cytotoxicity at 10 µM turned out to be 2.76%.

On to `COCc1nc(CNC2CCN(C(C)C)CC2)no1`, for which the cytotoxicity at 10 µM is 4.04%.

As for `CCSCCOC(=O)CCCc1ccc2c(c1)CC(=O)N2`, the cytotoxicity at 10 µM amounted to 6.34%.

For the compound `CN(C)C(=O)COC[C@H]1CC[C@@H]2[C@@H](CCN2Cc2ccccn2)O1`, the cytotoxicity at 10 µM was -18.7%.

On to `COc1ccc(F)cc1C(C)NC(=O)Nc1nnc(C)s1` (stereo unspecified), for which the cytotoxicity at 10 µM is -1.01%.

On to `O=S(=O)(c1ccc2c(c1)OCCO2)N1CCc2ccccc2C1`, for which the cytotoxicity at 10 µM is -5.52%.

As to `Cc1nnc(NC(=O)NCc2ccc(OC(C)C)nc2)s1`, the cytotoxicity at 10 µM was -10.4%.

As to `c1ncn(CC2CCCN(Cc3nc(C4CC4)no3)C2)n1` (stereo unspecified), the cytotoxicity at 10 µM was -12.9%.

In the case of `Cc1nc(CN(Cc2ccc3c(c2)OCCO3)C2CCCC2)no1`, the cytotoxicity at 10 µM was -9.19%.

Take `OC(c1cnn(-c2ccccc2)c1)C(F)(F)F` (stereo unspecified): the cytotoxicity at 10 µM was -3.75%.

Consider `CCC(=O)N1CCC(c2nc(O)c3c(n2)CN(C2CCCCC2)CC3)C1` (stereo unspecified), for which the cytotoxicity at 10 µM is -15.7%.

Consider `Cc1cc(C(=O)N2CCCC(O)(CN3CCCC3)C2)ccc1Cl` (stereo unspecified), for which the cytotoxicity at 10 µM was found to be 1.6%.

As for `CCC(C)(N)c1nc(=O)c(C)c(C)[nH]1` (stereo unspecified), the cytotoxicity at 10 µM is -1.82%.

`CCCc1nnc(N2CCC3(CC2)CC(=O)NC(=O)C3)o1`: the cytotoxicity at 10 µM was found to be 3.06%.

With `NC(=O)C(Cc1ccccc1)NS(=O)(=O)Cc1ccccc1F` (stereo unspecified), the cytotoxicity at 10 µM was -13%.

`CCOc1ncccc1CNC(=O)Nc1cc(C)nn1C`: the cytotoxicity at 10 µM came out at 1.25%.

With `COc1ccc(CN2CCO[C@@H]3C[C@@H](C(=O)NC(C)C)C[C@H]32)cc1`, the cytotoxicity at 10 µM is 8.31%.

Regarding `CN1Cc2ccccc2CC2(CCN(c3ncccn3)CC2)C1=O`, the cytotoxicity at 10 µM was -7.42%.

`COc1ncccc1CNC(=O)c1c(C)oc(C)c1C`: the cytotoxicity at 10 µM is -14.5%.

Regarding `COCc1ncc(CN(Cc2ccncc2)Cc2ccc(C)s2)cn1`, the cytotoxicity at 10 µM was -47%.

Take `CC1=Nc2c(c(=O)[nH]n2C2CCCCC2)C(c2ccc(C(=O)O)cc2)S1` (stereo unspecified): the cytotoxicity at 10 µM is -7.92%.

With `COc1ccccc1C(O)CNC(=O)Nc1ncccc1C` (stereo unspecified), the cytotoxicity at 10 µM was -8.65%.

For the compound `COCC1CN(C(=O)Nc2cc(Br)ccc2F)CCO1` (stereo unspecified), the cytotoxicity at 10 µM was -0.749%.

As for `COc1cccc2c1OCC(NCc1cnn(-c3ccccc3F)c1)C2` (stereo unspecified), the cytotoxicity at 10 µM was found to be 1.68%.

Consider `Cc1cc(N2CCC(O)(C(=O)O)CC2)nc2ccccc12`, for which the cytotoxicity at 10 µM was -41.5%.

As to `O=C(NC1CCN(c2ccccc2OC(F)F)C1)c1c[nH]nn1` (stereo unspecified), the cytotoxicity at 10 µM is -2.54%.

In the case of `O=C(CCc1ccccc1Br)NCC(=O)NCc1ccccc1`, the cytotoxicity at 10 µM turned out to be 0.988%.

Consider `CC(=O)Nc1nc(COc2nc(C)no2)cs1`, for which the cytotoxicity at 10 µM was -16.6%.

Take `CCC(C)(NCC(=O)N(c1ccccc1)C(C)C)c1nc(C)cs1` (stereo unspecified): the cytotoxicity at 10 µM came out at 10.9%.

On to `O=C1NC2(CCN(Cc3ccccc3Cl)CC2)CC1c1ccccc1` (stereo unspecified), for which the cytotoxicity at 10 µM is -49.2%.

As for `CCc1nc(CN2CCN(C(=O)c3cc(C)nn3C)CC2)cs1`, the cytotoxicity at 10 µM came out at 3.83%.

Regarding `O=C(c1nc2c(s1)CCCN2CC1CC1)N1CCCC1`, the cytotoxicity at 10 µM is 15.2%.

With `CNC(=O)c1cc(NC(=O)NCC2CCS(=O)(=O)C2)ccc1OC` (stereo unspecified), the cytotoxicity at 10 µM was 9.57%.

Turning to `O=C(C1CC1)N1CC[C@H](c2nnc(-c3ccccc3F)o2)C1`, the cytotoxicity at 10 µM worked out at 0.705%.

As for `Cc1cc(C)nc(N2Cc3cnn(Cc4ccc(F)cc4)c3C2)n1`, the cytotoxicity at 10 µM was 25.2%.

For `Cc1nc2ccccn2c1CN1C[C@@H](CN2CCOCC2)[C@@H](CO)C1`, the cytotoxicity at 10 µM turned out to be 1.73%.

With `CCNc1cc2c(nn1)CCN(C(=O)c1cc3nc(C)ccc3o1)C2`, the cytotoxicity at 10 µM was -3.85%.

Turning to `Cc1nsc(N2CCc3sccc3C2)n1`, the cytotoxicity at 10 µM was found to be 7.03%.

Consider `O=C(CCc1nccs1)N1CCN(c2nccs2)CC1`, for which the cytotoxicity at 10 µM is -21.8%.

For `COc1ccc(S(=O)(=O)NCCC(O)c2ccccc2)c(C)c1` (stereo unspecified), the cytotoxicity at 10 µM came out at 0.174%.

For the compound `COc1ccc(CN2CCC3(CC2)CCN(CCN(C)C)C3=O)cc1`, the cytotoxicity at 10 µM is -4.25%.

For the compound `O=C(CN1C[C@@H]2CC[C@H]1CN(Cc1ccccn1)C2)Nc1ccccc1`, the cytotoxicity at 10 µM is -5.92%.

With `O=C(NC1CCCN(c2ccc(OC(F)F)cc2)C1)c1c[nH]nn1` (stereo unspecified), the cytotoxicity at 10 µM amounted to 24.8%.

Take `Cc1[nH]c2ccc(CNC(=O)c3ccc(CN4CCCC4)o3)cc2c1C`: the cytotoxicity at 10 µM is -2.5%.

Regarding `Cc1ccc(C)c(CSc2nnc([C@@H](N)C(C)C)o2)c1`, the cytotoxicity at 10 µM turned out to be 5.95%.

For the compound `COc1cc(C2SCC(=O)Nc3[nH]ncc32)cc2c1OCO2` (stereo unspecified), the cytotoxicity at 10 µM is 5.28%.

For the compound `CCCn1cc(-c2cc(C(=O)N(C)C)c3ccc(OC)cc3n2)cn1`, the cytotoxicity at 10 µM was found to be 6.22%.

As to `CCc1nc(C)sc1CN1CC[C@@](O)(C2CCOCC2)[C@H](C)C1`, the cytotoxicity at 10 µM came to 1.71%.

`Cc1ccc(S(=O)(=O)NC[C@H]2OC[C@@H](NCc3ccncc3)[C@@H]2O)cc1`: the cytotoxicity at 10 µM was found to be 2.6%.

Take `CC(=O)N1CC(c2ncn(C(C)C)n2)c2cc(C(=O)NC3CC3)ccc21` (stereo unspecified): the cytotoxicity at 10 µM amounted to 4.11%.

For the compound `CSc1ccc(C(=O)N2C[C@@H]3CC[C@H]2CN(Cc2ccccc2)C3)cc1`, the cytotoxicity at 10 µM was -5.49%.

Consider `O=C(CN1CCCCC1Cn1cccn1)NC1CCOCC1` (stereo unspecified), for which the cytotoxicity at 10 µM came to 4.08%.

Consider `c1ccc(Cc2nc(CNCCn3cccn3)cs2)cc1`, for which the cytotoxicity at 10 µM is -2.79%.

In the case of `c1cnc(NC[C@@H]2CCC[C@@H]3CN(Cc4cc[nH]n4)C[C@@H]32)nc1`, the cytotoxicity at 10 µM is -13.1%.

Consider `Cc1nc(CN(C)C2CCN(Cc3ccc4ccccc4n3)C2)no1` (stereo unspecified), for which the cytotoxicity at 10 µM was -2.23%.

On to `N#Cc1ccc(CN2CCCC2Cn2cccn2)c(F)c1` (stereo unspecified), for which the cytotoxicity at 10 µM was -9.2%.

In the case of `COC(=O)CN1CC2(CCNCC2)COc2ccccc2S1(=O)=O`, the cytotoxicity at 10 µM is -11.7%.

With `CCn1nnc2c1C(COCCN(C)C)CN(Cc1ccco1)C2` (stereo unspecified), the cytotoxicity at 10 µM was 1.86%.

With `CCn1nc(C(C)C)cc1C(=O)N1CCOc2ccc(OC)cc21`, the cytotoxicity at 10 µM stood at 9.27%.

As to `Cc1cc(NC(=O)CNC(C)(C)c2ccc3c(c2)OCCO3)no1`, the cytotoxicity at 10 µM is -7.1%.

In the case of `CCC(C)(C)n1nnnc1C(c1cccs1)N1CCc2ccccc21` (stereo unspecified), the cytotoxicity at 10 µM was 8.67%.

As to `O=C(CCCn1cncn1)N1CCCCC1c1nccs1` (stereo unspecified), the cytotoxicity at 10 µM is 8.6%.

In the case of `CN(C)C[C@@H]1CN(C(=O)c2cc(F)ccc2F)C[C@@H]1CO`, the cytotoxicity at 10 µM came out at 7.45%.

As for `CC(C)Oc1cccc(CN(C)C(=O)Cc2ccon2)c1`, the cytotoxicity at 10 µM was -2.09%.

For the compound `CN(C)CC1CN(Cc2ccc(-n3cccn3)cc2)CCO1` (stereo unspecified), the cytotoxicity at 10 µM was determined as 4.09%.

For the compound `CCOc1ccc(Cl)cc1CCNC(=O)c1ccc(=O)n(C)c1`, the cytotoxicity at 10 µM worked out at 3.31%.

`Cc1ccoc1C(=O)NCc1ccnc(OCC(F)(F)F)c1`: the cytotoxicity at 10 µM is -7.8%.

As for `Cc1nc(C(=O)N2CCCC(c3cccc(-n4ccnc4)n3)C2)co1` (stereo unspecified), the cytotoxicity at 10 µM worked out at 8.31%.
